Source: ChEMBL document CHEMBL5058577, “EUbOPEN Chemogenomics Library 2 (Multiplex)” (2022)

Tested on: HEK-293T
Test: Multiplex assay against HEK293T
Format: toxicity, cell-based
Settings: human
In short: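 Phenotypes for tubulin, mitochondrial mass and membrane permeability are expressed as per cents of healthy-nucleus cells. Cells were stained live at seeding with Hoechst33342, BioTracker Green Microtubule Cytoskeleton Dye, MitoTracker Red and Annexin V Alexa Fluor 680, then imaged after compound addition on a CQ1 microscope at 37°C and 5% CO2. Machine-learning gating in CellPathfinder separated Hoechst high-intensity objects from normal cells, divided normal cells by nuclear state (healthy, pyknosed, fragmented) and divided pyknosed cells into mitotic or apoptotic.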

[1] = 12 h, 1 µM, compound concentration 1 uM, replicate 1
[2] = 12 h, 1 µM, compound concentration 1 uM, replicate 2
[3] = 12 h, 10 µM, compound concentration 10 uM, replicate 1
[4] = 12 h, 10 µM, compound concentration 10 uM, replicate 2
[5] = 24 h, 1 µM, compound concentration 1 uM, replicate 1
[6] = 24 h, 1 µM, compound concentration 1 uM, replicate 2
[7] = 24 h, 10 µM, compound concentration 10 uM, replicate 1
[8] = 24 h, 10 µM, compound concentration 10 uM, replicate 2
[9] = 48 h, 1 µM, compound concentration 1 uM, replicate 1
[10] = 48 h, 1 µM, compound concentration 1 uM, replicate 2
[11] = 48 h, 10 µM, compound concentration 10 uM, replicate 1
[12] = 48 h, 10 µM, compound concentration 10 uM, replicate 2

CSCC[C@H](NC=O)C(=O)N[C@@H](CC(C)C)C(=O)N[C@@H](Cc1ccccc1)C(=O)O
Population Mitochondria Different-Phenotype (%) [1]: 47%
Population Tubulin-Different-Phenotype (%) [1]: 23%
Total Cell Count [1]: 466
Population Apoptotic (%) [2]: 28%
Population Mitochondria Different-Phenotype (%) [2]: 57%
Population Mitotic Cells (%) [2]: 71%
Population Tubulin-Different-Phenotype (%) [2]: 16%
Total Cell Count [2]: 437
Population Mitochondria Different-Phenotype (%) [3]: 52%
Population Tubulin-Different-Phenotype (%) [3]: 37%
Total Cell Count [3]: 366
Population Apoptotic (%) [4]: 54%
Population Mitochondria Different-Phenotype (%) [4]: 64%
Population Mitotic Cells (%) [4]: 45%
Population Tubulin-Different-Phenotype (%) [4]: 31%
Total Cell Count [4]: 375
Population Apoptotic (%) [5]: 21%
Population Mitochondria Different-Phenotype (%) [5]: 21%
Population Mitotic Cells (%) [5]: 78%
Population Tubulin-Different-Phenotype (%) [5]: 14%
Total Cell Count [5]: 679
Population Mitochondria Different-Phenotype (%) [6]: 37%
Population Tubulin-Different-Phenotype (%) [6]: 12%
Total Cell Count [6]: 550
Population Apoptotic (%) [7]: 25%
Population Mitochondria Different-Phenotype (%) [7]: 38%
Population Mitotic Cells (%) [7]: 75%
Population Tubulin-Different-Phenotype (%) [7]: 25%
Total Cell Count [7]: 479
Population Apoptotic (%) [8]: 36%
Population Mitochondria Different-Phenotype (%) [8]: 53%
Population Mitotic Cells (%) [8]: 64%
Population Tubulin-Different-Phenotype (%) [8]: 22%
Total Cell Count [8]: 490
Population Apoptotic (%) [9]: 29%
Population Mitochondria Different-Phenotype (%) [9]: 12%
Population Tubulin-Different-Phenotype (%) [9]: 12%
Total Cell Count [9]: 1154
Population Apoptotic (%) [10]: 20%
Population Mitochondria Different-Phenotype (%) [10]: 17%
Population Mitotic Cells (%) [10]: 79%
Total Cell Count [10]: 838
Population Apoptotic (%) [11]: 28%
Population Mitochondria Different-Phenotype (%) [11]: 24%
Population Mitotic Cells (%) [11]: 71%
Population Tubulin-Different-Phenotype (%) [11]: 12%
Total Cell Count [11]: 704
Population Apoptotic (%) [12]: 36%
Population Mitochondria Different-Phenotype (%) [12]: 28%
Population Mitotic Cells (%) [12]: 63%
Population Tubulin-Different-Phenotype (%) [12]: 14%
Total Cell Count [12]: 674

CCCn1c(=O)c2[nH]c(C3CCCC3)nc2n(CCC)c1=O [1,3-DIPROPYL-8-CYCLOPENTYLXANTHINE [DPCPX]]
Population Apoptotic (%) [1]: 35%
Population Fragmented Nuclei (%) [1]: 7%
Population Healthy Nuclei (%) [1]: 79%
Population Hoechst High Intensity Objects (%) [1]: 6%
Population Membrane Permeable-Phenotype (%) [1]: 0%
Population Mitochondria Different-Phenotype (%) [1]: 44%
Population Mitotic Cells (%) [1]: 64%
Population Normal (%) [1]: 93%
Population Pyknosed Nuclei (%) [1]: 12%
Population Tubulin-Different-Phenotype (%) [1]: 32%
Total Cell Count [1]: 443
Population Apoptotic (%) [2]: 54%
Population Fragmented Nuclei (%) [2]: 3%
Population Healthy Nuclei (%) [2]: 81%
Population Hoechst High Intensity Objects (%) [2]: 3%
Population Mitochondria Different-Phenotype (%) [2]: 52%
Population Mitotic Cells (%) [2]: 45%
Population Normal (%) [2]: 96%
Population Pyknosed Nuclei (%) [2]: 14%
Population Tubulin-Different-Phenotype (%) [2]: 15%
Total Cell Count [2]: 361
Population Apoptotic (%) [3]: 60%
Population Fragmented Nuclei (%) [3]: 12%
Population Healthy Nuclei (%) [3]: 68%
Population Hoechst High Intensity Objects (%) [3]: 5%
Population Membrane Permeable-Phenotype (%) [3]: 0%
Population Mitochondria Different-Phenotype (%) [3]: 58%
Population Mitotic Cells (%) [3]: 39%
Population Normal (%) [3]: 94%
Population Pyknosed Nuclei (%) [3]: 19%
Population Tubulin-Different-Phenotype (%) [3]: 51%
Total Cell Count [3]: 295
Population Apoptotic (%) [4]: 54%
Population Fragmented Nuclei (%) [4]: 7%
Population Healthy Nuclei (%) [4]: 75%
Population Hoechst High Intensity Objects (%) [4]: 18%
Population Mitochondria Different-Phenotype (%) [4]: 68%
Population Mitotic Cells (%) [4]: 45%
Population Normal (%) [4]: 81%
Population Pyknosed Nuclei (%) [4]: 16%
Population Tubulin-Different-Phenotype (%) [4]: 45%
Total Cell Count [4]: 337
Population Apoptotic (%) [5]: 26%
Population Fragmented Nuclei (%) [5]: 8%
Population Healthy Nuclei (%) [5]: 78%
Population Hoechst High Intensity Objects (%) [5]: 4%
Population Membrane Permeable-Phenotype (%) [5]: 1%
Population Mitochondria Different-Phenotype (%) [5]: 25%
Population Mitotic Cells (%) [5]: 73%
Population Normal (%) [5]: 95%
Population Pyknosed Nuclei (%) [5]: 13%
Population Tubulin-Different-Phenotype (%) [5]: 20%
Total Cell Count [5]: 610
Population Apoptotic (%) [6]: 28%
Population Fragmented Nuclei (%) [6]: 7%
Population Healthy Nuclei (%) [6]: 82%
Population Hoechst High Intensity Objects (%) [6]: 3%
Population Membrane Permeable-Phenotype (%) [6]: 0%
Population Mitochondria Different-Phenotype (%) [6]: 45%
Population Mitotic Cells (%) [6]: 71%
Population Normal (%) [6]: 96%
Population Pyknosed Nuclei (%) [6]: 10%
Population Tubulin-Different-Phenotype (%) [6]: 19%
Total Cell Count [6]: 403
Population Apoptotic (%) [7]: 50%
Population Fragmented Nuclei (%) [7]: 8%
Population Healthy Nuclei (%) [7]: 76%
Population Hoechst High Intensity Objects (%) [7]: 4%
Population Membrane Permeable-Phenotype (%) [7]: 0%
Population Mitochondria Different-Phenotype (%) [7]: 43%
Population Mitotic Cells (%) [7]: 50%
Population Normal (%) [7]: 95%
Population Pyknosed Nuclei (%) [7]: 14%
Population Tubulin-Different-Phenotype (%) [7]: 40%
Total Cell Count [7]: 379
Population Apoptotic (%) [8]: 41%
Population Fragmented Nuclei (%) [8]: 7%
Population Healthy Nuclei (%) [8]: 79%
Population Hoechst High Intensity Objects (%) [8]: 15%
Population Mitochondria Different-Phenotype (%) [8]: 55%
Population Mitotic Cells (%) [8]: 58%
Population Normal (%) [8]: 84%
Population Pyknosed Nuclei (%) [8]: 13%
Population Tubulin-Different-Phenotype (%) [8]: 31%
Total Cell Count [8]: 411
Population Apoptotic (%) [9]: 33%
Population Fragmented Nuclei (%) [9]: 11%
Population Healthy Nuclei (%) [9]: 81%
Population Hoechst High Intensity Objects (%) [9]: 1%
Population Membrane Permeable-Phenotype (%) [9]: 1%
Population Mitochondria Different-Phenotype (%) [9]: 17%
Population Mitotic Cells (%) [9]: 66%
Population Normal (%) [9]: 98%
Population Pyknosed Nuclei (%) [9]: 7%
Population Tubulin-Different-Phenotype (%) [9]: 17%
Total Cell Count [9]: 957
Population Apoptotic (%) [10]: 39%
Population Fragmented Nuclei (%) [10]: 14%
Population Healthy Nuclei (%) [10]: 80%
Population Hoechst High Intensity Objects (%) [10]: 3%
Population Membrane Permeable-Phenotype (%) [10]: 0%
Population Mitochondria Different-Phenotype (%) [10]: 22%
Population Mitotic Cells (%) [10]: 60%
Population Normal (%) [10]: 96%
Population Pyknosed Nuclei (%) [10]: 5%
Population Tubulin-Different-Phenotype (%) [10]: 13%
Total Cell Count [10]: 593
Population Apoptotic (%) [11]: 29%
Population Fragmented Nuclei (%) [11]: 14%
Population Healthy Nuclei (%) [11]: 76%
Population Hoechst High Intensity Objects (%) [11]: 3%
Population Membrane Permeable-Phenotype (%) [11]: 1%
Population Mitochondria Different-Phenotype (%) [11]: 37%
Population Mitotic Cells (%) [11]: 70%
Population Normal (%) [11]: 96%
Population Pyknosed Nuclei (%) [11]: 8%
Population Tubulin-Different-Phenotype (%) [11]: 30%
Total Cell Count [11]: 511
Population Apoptotic (%) [12]: 45%
Population Healthy Nuclei (%) [12]: 75%
Population Hoechst High Intensity Objects (%) [12]: 7%
Population Membrane Permeable-Phenotype (%) [12]: 0%
Population Mitochondria Different-Phenotype (%) [12]: 36%
Population Mitotic Cells (%) [12]: 54%
Population Normal (%) [12]: 92%
Population Pyknosed Nuclei (%) [12]: 10%
Population Tubulin-Different-Phenotype (%) [12]: 23%
Total Cell Count [12]: 516
